Measurements: ChEMBL document CHEMBL5678798 (Clin Cancer Res, 2009)
Calls of active or inactive are those of the source. The calls are words filed in the database; no cut-off is given here.

Key:
[1] = biological target: Fibroblast growth factor receptor 3 (Homo sapiens) (UniProt P22607); experiment: Inhibition of N-terminal His6-tagged recombinant human FGFR3 (447 to 761 residues) expressed in Sf21 cells at 3 uM by filter binding assay relative to control
[2] = biological target: Death-associated protein kinase 2 (Homo sapiens) (UniProt Q9UIK4); experiment: Inhibition of N-terminal GST-tagged recombinant human full length DAPK2 expressed in baculovirus infected Sf21 cells at 3 uM by filter binding assay relative to control
Summary of the method: (§1)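 Outsourced single-concentration screen in a commercial panel of 233 protein kinases, run as radiometric filter-binding activity assays. Test agent was tested at 0.3 or 3 µmol/L, as given in each line, from a 10 mmol/L DMSO stock. Activity is expressed as percent inhibition relative to control.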

[3] = Inhibition of CDK2/CyclinA (unknown origin); parameters: species or system Homo sapiens
SK-OV-3 = experiment: Antiproliferative activity against human SK-OV-3 cells assessed as reduction in cell viability after 72 hrs by CellTiter-Glo assay; format: functional, cell-based; settings: SK-OV-3, 72 h
Summary of the method: (§2)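 Cells seeded in 96-well plates, left overnight at 37°C, then exposed to a range of test concentrations for 72 h. Viability read by CellTiter-Glo luminescence; IC50 from four-parameter curve fit. Lines kept at 37°C, 5% CO2, in recommended growth medium.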

MCF7 = experiment: Induction of cell cycle arrest in human MCF7 cells assessed as decrease in cells accumulation at S phase at 0.03 to 10 uM incubated for 24 to 48 hrs by propidium iodide staining based flow cytometric analysis; format: functional; settings: dose 0.03-10 µM, time lower 24.0 hrs, time upper […]
Summary of the method: (§3)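 COLO 205, MCF-7 or NCI-H929 cells seeded in 96-well plates overnight at 37°C, then exposed to DMSO or increasing compound concentrations for 24 or 48 h. Fixed and stained with propidium iodide (Vindelov method), then analysed by flow cytometry for sub-G1, G1, S and G2-M fractions. Experiment repeated twice.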

[4] = biological target: Tyrosine-protein kinase SYK (Homo sapiens, UniProt P43405); experiment: Inhibition of SYK (unknown origin)
[5] = biological target: MAP kinase-interacting serine/threonine-protein kinase 2 (Homo sapiens) (UniProt Q9HBH9); experiment: Inhibition of N-terminal 6His-tagged recombinant human full-length Mnk2 expressed in baculovirus infected Sf21 cells at 3 uM by filter binding assay relative to control; summary of the method: as §1
[6] = Toxicity in nu/nu CD-1 mouse xenografted with human HT-29 cells assessed as reduction in body weight at 30 mg/kg, po for 21 days relative to control; format: organism-based; settings: in vivo, 504 h, time 21 day
[7] = biological target: Tyrosine-protein kinase JAK2 (Homo sapiens, UniProt O60674); experiment: Inhibition of JAK2 (unknown origin)
[8] = biological target: Tyrosine-protein kinase Yes (Homo sapiens) (UniProt P07947); experiment: Inhibition of N-terminal His6 tagged recombinant full-length human Yes expressed in baculovirus infected Sf21 cells at 3 uM by filter binding assay relative to control; summary of the method: as §1
[9] = biological target: Serine/threonine-protein kinase pim-3 (Homo sapiens) (UniProt Q86V86); experiment: Inhibition of N-terminal 6His-tagged recombinant human Pim-3 expressed in baculovirus infected Sf21 cells at 0.3 uM by filter binding assay relative to control; summary of the method: as §1
[10] = Toxicity in nu/nu CD-1 mouse implanted with mouse NIH-3T3/LISN cells assessed as reduction in body weight at 30 mg/kg, po for 21 days; format: organism-based; settings: in vivo, 504 h, time 21 day
[11] = In vivo inhibition of IGF1R in mouse NIH-3T3/LISN cells implanted in IGF1-stimulated nu/nu CD-1 mouse assessed as reduction in IGF1R phosphorylation at 3 mg/kg, po pretreated for 4 hrs followed by IGF1 stimulation and measured after 10 min by […] relative to control; format: functional; settings: 4.167 h, time 250 min
Summary of the method: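 Female nu/nu CD-1 mice, three per group, bearing ~500 mm3 tumors, given one oral dose of compound or vehicle. At 4 h, 10 µg hIGF-I i.v. via tail vein; saline controls. Tumor and blood taken 10 min later. Tumor lysates in RIPA captured on anti-IGF-IR plates and probed with europium anti-phosphotyrosine. Phospho/total IGF-IR expressed as % of ligand-stimulated control. Blood levels by LC-MS/MS.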

NIH-3T3/LISN = experiment: In vivo inhibition of IGF1R in mouse NIH-3T3/LISN cells implanted in IGF1-stimulated nu/nu CD-1 mouse assessed as reduction in IGF1R phosphorylation at 30 mg/kg, po pretreated for 48 to 72 hrs followed by IGF1 stimulation and measured after 10 min by […] relative to control; format: functional, organism-based; settings: time 2880-4330 min
Summary of the method: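 Time course: tumor-bearing female nu/nu CD-1 mice, three per group, given a single oral 30 mg/kg dose or vehicle. IGF-I given 10 min before blood and tumor collection at each time point. Tumor phospho-IGF-IR/total IGF-IR measured by capture-plate europium phosphotyrosine assay and expressed as % of ligand-stimulated control.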

[12] = biological target: Serine/threonine-protein kinase 17A (Homo sapiens) (UniProt Q9UEE5); experiment: Inhibition of N-terminal 6His-tagged recombinant full-length human DRAK1 expressed in baculovirus infected Sf21 cells at 3 uM by filter binding assay relative to control
Summary of the method: (§4)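 KinaseProfiler panel of 233 kinases: radiometric filter-binding activity assays with compound at 0.3 or 3 µmol/L. Read-out is percent inhibition.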

[13] = biological target: Ephrin type-A receptor 5 (Homo sapiens) (UniProt P54756); experiment: Inhibition of N-terminal His6-tagged human EphA5 expressed in baculovirus infected Sf21 cells at 0.3 uM by filter binding assay relative to control; summary of the method: as §1
[14] = biological target: Calcium/calmodulin-dependent protein kinase type IV (Homo sapiens) (UniProt Q16566); experiment: Inhibition of C-terminal His6-tagged recombinant full length human CaMKIV expressed in baculovirus infected Sf21 cells at 3 uM by filter binding assay relative to control; summary of the method: as §4
[15] = biological target: cGMP-dependent protein kinase 1 (Homo sapiens) (UniProt Q13976); experiment: Inhibition of N-terminal 6His-tagged recombinant full-length human PKG1beta expressed in baculovirus infected Sf21 cells at 3 uM by filter binding assay relative to control; summary of the method: as §4
[16] = biological target: MAP kinase-activated protein kinase 2 (Homo sapiens, UniProt P49137); experiment: Inhibition of MAPKAPK2 (unknown origin)
COLO 205 = experiment: Induction of cell cycle arrest in human COLO 205 cells assessed as cells accumulation at G1 phase at 1 umol/L incubated for 48 hrs by propidium iodide staining based flow cytometric analysis (reference value: 65%); format: functional; settings: dose 1 µmol/L, at 1 µM; summary of the method: as §3
[17] = Toxicity in nu/nu CD-1 mouse xenografted with human COLO 205 cells assessed as reduction in body weight at 30 mg/kg, po administered twice daily for 21 days relative to control; format: organism-based; parameters: scale not given: the % may be the effect or the level left; settings: in vivo, 504 h, time 21 day
[18] = biological target: Fibroblast growth factor receptor 4 (Homo sapiens) (UniProt P22455); experiment: Inhibition of N-terminal His6-tagged recombinant human FGFR4 (442 to 755 residues) expressed in baculovirus infected Sf21 cells at 0.3 uM by filter binding assay relative to control
NCI-H929 = experiment: Antiproliferative activity against human NCI-H929 cells assessed as reduction in cell viability after 72 hrs by CellTiter-Glo assay; format: functional, cell-based; settings: NCI-H929, 72 h; summary of the method: as §2

Sequence of Serine/threonine-protein kinase 17A (Homo sapiens) (Q9UEE5 whole entry): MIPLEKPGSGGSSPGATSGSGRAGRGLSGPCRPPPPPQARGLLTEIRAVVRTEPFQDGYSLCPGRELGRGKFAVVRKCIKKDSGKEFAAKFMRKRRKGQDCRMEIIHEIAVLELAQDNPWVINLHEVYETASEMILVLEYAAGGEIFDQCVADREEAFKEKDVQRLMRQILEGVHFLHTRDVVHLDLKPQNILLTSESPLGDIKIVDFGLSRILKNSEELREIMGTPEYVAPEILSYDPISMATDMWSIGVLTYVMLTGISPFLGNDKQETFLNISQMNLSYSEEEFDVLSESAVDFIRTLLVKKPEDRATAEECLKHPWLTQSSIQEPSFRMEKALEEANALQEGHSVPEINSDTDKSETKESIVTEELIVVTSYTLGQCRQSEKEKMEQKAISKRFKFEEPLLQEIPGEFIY
Sequence of Ephrin type-A receptor 5 (Homo sapiens) (P54756 whole entry): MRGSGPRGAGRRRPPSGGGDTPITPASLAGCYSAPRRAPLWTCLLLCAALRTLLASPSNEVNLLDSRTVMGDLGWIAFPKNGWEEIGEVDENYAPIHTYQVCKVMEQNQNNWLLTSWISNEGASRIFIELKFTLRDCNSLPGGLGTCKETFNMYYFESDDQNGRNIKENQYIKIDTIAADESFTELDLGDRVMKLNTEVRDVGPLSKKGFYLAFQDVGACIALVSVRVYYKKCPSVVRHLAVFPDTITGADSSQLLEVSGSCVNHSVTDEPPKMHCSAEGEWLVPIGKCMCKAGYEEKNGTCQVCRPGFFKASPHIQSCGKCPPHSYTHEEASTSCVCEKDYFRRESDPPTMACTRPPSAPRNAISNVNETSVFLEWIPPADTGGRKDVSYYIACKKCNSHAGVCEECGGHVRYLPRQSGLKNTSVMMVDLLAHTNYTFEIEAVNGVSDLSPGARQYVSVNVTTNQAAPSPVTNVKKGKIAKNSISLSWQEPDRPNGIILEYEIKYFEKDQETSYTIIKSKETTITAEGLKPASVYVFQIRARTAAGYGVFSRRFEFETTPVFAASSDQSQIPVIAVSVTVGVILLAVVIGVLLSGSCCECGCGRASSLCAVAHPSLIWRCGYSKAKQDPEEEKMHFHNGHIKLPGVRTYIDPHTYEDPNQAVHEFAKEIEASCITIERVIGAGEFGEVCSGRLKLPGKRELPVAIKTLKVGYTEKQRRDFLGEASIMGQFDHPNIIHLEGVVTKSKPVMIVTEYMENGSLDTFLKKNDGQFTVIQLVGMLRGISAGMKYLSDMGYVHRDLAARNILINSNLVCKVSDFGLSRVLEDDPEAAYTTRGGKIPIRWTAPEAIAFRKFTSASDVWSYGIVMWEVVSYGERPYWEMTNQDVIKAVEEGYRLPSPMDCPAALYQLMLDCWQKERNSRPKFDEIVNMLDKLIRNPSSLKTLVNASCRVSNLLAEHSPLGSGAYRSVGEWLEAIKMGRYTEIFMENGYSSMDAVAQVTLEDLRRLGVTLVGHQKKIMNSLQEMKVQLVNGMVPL
Sequence of MAP kinase-interacting serine/threonine-protein kinase 2 (Homo sapiens) (Q9HBH9 whole entry, looked up): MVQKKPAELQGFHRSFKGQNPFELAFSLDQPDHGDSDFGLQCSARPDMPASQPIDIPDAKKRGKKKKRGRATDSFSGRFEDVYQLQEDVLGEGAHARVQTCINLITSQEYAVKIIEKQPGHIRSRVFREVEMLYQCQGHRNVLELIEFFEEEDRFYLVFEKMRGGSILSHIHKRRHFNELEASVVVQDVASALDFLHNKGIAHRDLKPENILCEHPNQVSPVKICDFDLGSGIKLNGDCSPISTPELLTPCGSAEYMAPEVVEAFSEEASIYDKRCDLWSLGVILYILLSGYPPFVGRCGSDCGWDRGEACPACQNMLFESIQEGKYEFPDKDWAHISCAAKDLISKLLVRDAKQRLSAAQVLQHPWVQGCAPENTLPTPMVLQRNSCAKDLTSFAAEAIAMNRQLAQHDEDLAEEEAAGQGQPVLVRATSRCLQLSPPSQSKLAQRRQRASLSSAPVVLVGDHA
Sequence of Death-associated protein kinase 2 (Homo sapiens) (Q9UIK4 whole entry, looked up): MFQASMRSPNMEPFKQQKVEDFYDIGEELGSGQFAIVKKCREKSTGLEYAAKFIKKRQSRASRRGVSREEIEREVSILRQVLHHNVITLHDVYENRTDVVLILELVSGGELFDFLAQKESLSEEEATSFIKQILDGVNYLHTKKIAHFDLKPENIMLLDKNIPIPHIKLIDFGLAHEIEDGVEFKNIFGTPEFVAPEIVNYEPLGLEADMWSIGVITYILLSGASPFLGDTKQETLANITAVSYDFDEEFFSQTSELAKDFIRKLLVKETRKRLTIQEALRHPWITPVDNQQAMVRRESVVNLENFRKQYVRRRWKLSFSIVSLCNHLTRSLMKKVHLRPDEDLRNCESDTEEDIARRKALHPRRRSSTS
Sequence of Calcium/calmodulin-dependent protein kinase type IV (Homo sapiens) (Q16566 whole entry): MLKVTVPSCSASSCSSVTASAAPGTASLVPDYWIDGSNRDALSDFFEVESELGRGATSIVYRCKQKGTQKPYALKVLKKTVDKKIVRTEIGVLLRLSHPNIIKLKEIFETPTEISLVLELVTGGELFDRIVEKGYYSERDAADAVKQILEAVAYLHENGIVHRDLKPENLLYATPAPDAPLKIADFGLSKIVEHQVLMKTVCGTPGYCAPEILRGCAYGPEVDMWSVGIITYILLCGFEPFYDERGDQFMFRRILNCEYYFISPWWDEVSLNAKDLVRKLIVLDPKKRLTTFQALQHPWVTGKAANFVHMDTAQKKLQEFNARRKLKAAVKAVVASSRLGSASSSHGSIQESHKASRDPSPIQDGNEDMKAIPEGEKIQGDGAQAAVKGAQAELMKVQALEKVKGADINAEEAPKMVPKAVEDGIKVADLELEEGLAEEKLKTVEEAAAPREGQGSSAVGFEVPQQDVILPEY
Sequence of Tyrosine-protein kinase Yes (Homo sapiens) (P07947 2-543 limits assumed): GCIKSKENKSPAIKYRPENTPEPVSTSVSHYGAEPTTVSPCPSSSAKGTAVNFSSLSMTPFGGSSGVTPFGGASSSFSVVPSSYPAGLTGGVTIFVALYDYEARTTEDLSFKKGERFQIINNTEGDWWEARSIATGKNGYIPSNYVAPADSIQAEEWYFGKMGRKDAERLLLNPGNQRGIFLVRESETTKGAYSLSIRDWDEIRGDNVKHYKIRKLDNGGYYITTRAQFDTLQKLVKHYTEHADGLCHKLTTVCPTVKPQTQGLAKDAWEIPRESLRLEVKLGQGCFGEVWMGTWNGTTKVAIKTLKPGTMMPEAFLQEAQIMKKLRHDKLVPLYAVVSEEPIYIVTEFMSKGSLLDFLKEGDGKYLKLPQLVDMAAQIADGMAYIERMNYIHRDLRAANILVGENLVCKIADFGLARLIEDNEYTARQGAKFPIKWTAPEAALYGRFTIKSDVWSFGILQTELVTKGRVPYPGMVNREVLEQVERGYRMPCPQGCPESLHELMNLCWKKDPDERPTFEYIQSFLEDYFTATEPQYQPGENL
Sequence of Tyrosine-protein kinase JAK2 (O60674 whole entry): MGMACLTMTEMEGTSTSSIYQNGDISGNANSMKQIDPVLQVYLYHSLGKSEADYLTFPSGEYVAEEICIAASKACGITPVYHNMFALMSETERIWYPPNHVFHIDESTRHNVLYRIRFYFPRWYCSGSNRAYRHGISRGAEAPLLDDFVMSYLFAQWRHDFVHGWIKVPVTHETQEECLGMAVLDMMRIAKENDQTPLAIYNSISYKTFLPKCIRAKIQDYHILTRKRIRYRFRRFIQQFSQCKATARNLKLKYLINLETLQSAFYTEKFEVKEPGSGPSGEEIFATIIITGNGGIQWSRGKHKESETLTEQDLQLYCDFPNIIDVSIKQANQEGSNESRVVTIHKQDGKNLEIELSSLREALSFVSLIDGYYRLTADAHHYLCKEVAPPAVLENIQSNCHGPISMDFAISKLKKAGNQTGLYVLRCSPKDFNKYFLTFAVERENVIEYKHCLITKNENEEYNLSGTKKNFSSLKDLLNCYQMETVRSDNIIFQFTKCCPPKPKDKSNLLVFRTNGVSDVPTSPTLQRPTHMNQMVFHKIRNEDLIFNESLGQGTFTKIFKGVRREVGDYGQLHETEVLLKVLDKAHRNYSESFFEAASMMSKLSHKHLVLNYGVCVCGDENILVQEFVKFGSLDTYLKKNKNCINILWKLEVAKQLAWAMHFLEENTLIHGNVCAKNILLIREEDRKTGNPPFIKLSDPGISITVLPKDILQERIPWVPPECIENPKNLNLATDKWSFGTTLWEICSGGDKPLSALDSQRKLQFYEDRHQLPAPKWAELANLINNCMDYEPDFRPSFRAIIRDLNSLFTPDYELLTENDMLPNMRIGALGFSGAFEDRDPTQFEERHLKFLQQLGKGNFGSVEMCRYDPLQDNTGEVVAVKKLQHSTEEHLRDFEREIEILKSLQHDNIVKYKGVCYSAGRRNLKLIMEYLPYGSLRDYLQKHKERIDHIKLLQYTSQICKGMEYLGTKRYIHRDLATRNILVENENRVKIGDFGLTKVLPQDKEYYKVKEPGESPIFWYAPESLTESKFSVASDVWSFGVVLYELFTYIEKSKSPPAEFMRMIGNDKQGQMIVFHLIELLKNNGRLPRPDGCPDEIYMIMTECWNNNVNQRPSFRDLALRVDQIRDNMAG

CCc1cc(Nc2nccc(-c3c(-c4ccc(OC)c(C(=O)Nc5c(F)cccc5F)c4)nc4ccccn34)n2)c(OC)cc1N1CCC(N2CCN(S(C)(=O)=O)CC2)CC1
inhibition [1]: 25%
inhibition [2]: 4%
IC50 [3]: > 10 µM
IC50 (SK-OV-3): > 20 µM
Activity (MCF7): Active
IC50 [4]: 3.2 µM
inhibition [5]: 24%
Activity [6]: Non-Toxic
IC50 [7]: > 16 µM
inhibition [8]: 27%
inhibition [9]: -10%
Activity [10]: Non-Toxic
inhibition in vivo at 3 mg/kg [11]: 75%
inhibition (NIH-3T3/LISN): inactive
inhibition [12]: 10%
inhibition [13]: 11%
inhibition [14]: 10%
inhibition [15]: 32%
IC50 [16]: > 25 µM
Activity (COLO 205): 78%
Activity [17]: > 20%
inhibition [18]: 21%
IC50 (NCI-H929): 0.081 µM
